The IC50 is the concentration needed to halve the response being measured.

Structures are written as SMILES. Where two headings read alike, the source gives them in different places.

In assay [1] the target is T1, integrin α5β1 (Homo sapiens, UniProt P05556+P08648). The note with it: read-out: α5β1 IC50; cited from earlier work.
For assay [2], the target named is T1, integrin α5β1. The experiment in a line: Integrin α5β1 binding assay.
A further assay concerns the target human integrin αvβ3 (Homo sapiens, UniProt P05106+P06756). The assay is classed as binding. Particulars: SD. In outline:
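Immobilized isolated human αvβ3 integrin incubated with biotinylated vitronectin (1 μg mL−1) plus test compound over 10−5–10−12 M. Bound biotinylated vitronectin measured. IC50 taken as the concentration giving 50 % inhibition of vitronectin binding, calculated from the concentration-response data. Values are mean ± standard deviation of duplicate measurements.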

On to `N=C(N)NCCC[C@@H]1NC(=O)C[C@H]2NC(=O)[C@H](CNC(=O)[C@H](CC(=O)O)NC(=O)CNC1=O)N(Cc1ccccc1)C2=O` [compound 1, cyclo[DKP‐RGD]], for which, at integrin α5β1 [1], the IC50 was 532 nM. With `N=C(N)NCCC[C@@H]1NC(=O)CNC(=O)C[C@@H](C(=O)O)NC(=O)C[C@H]2NC(=O)[C@H](CNC1=O)N(Cc1ccccc1)C2=O` [compound 3, cyclo[DKP‐isoDGR]], the IC50 on integrin α5β1 [2] was 1070 nM. `COc1ccc(C[C@H]2NC(=O)/C=C/C[C@@H]([C@H](C)[C@@H](OC(=O)CNC(=O)OCc3ccc(NC(=O)[C@H](C)NC(=O)[C@@H](NC(=O)CCc4cn(CCOCCOCCOCCOCC(=O)NCc5ccc(CN6C(=O)[C@H]7CC(=O)N[C@@H](CCCNC(=N)N)C(=O)NCC(=O)N[C@@H](CC(=O)O)C(=O)NC[C@H]6C(=O)N7)cc5)nn4)C(C)C)cc3)[C@@H](Cl)c3ccccc3)OC(=O)[C@H](CC(C)C)OC(=O)C(C)(C)CNC2=O)cc1Cl` [compound 10, cyclo[DKP‐RGD]‐PEG4‐Val−Ala‐PABC‐Cry‐55gly]: at human integrin αvβ3, the 50% inhibitory concentration (IC50) stood at 7.2 ± 1.5 nM.

Take `COc1ccc(C[C@H]2NC(=O)/C=C/C[C@@H]([C@H](C)[C@@H](OC(=O)CNC(=O)OCc3ccc(NC(=O)[C@H](C)NC(=O)[C@@H](NC(=O)CCc4cn(CCOCCOCCOCCOCC(=O)NCc5ccc(CN6C(=O)[C@H]7CC(=O)N[C@H](C(=O)O)CC(=O)NCC(=O)N[C@@H](CCCNC(=N)N)C(=O)NC[C@H]6C(=O)N7)cc5)nn4)C(C)C)cc3)[C@@H](Cl)c3ccccc3)OC(=O)[C@H](CC(C)C)OC(=O)C(C)(C)CNC2=O)cc1Cl` [compound 11, cyclo[DKP‐isoDGR]‐PEG4‐Val−Ala‐PABC‐Cry‐55gly]: the IC50 against human integrin αvβ3 was 5.5 ± 2.8 nM. Turning to `COc1ccc(C[C@H]2NC(=O)/C=C/C[C@@H]([C@H](C)[C@@H](OC(=O)CNC(=O)CCc3cn(CCOCCOCCOCCOCC(=O)NCc4ccc(CN5C(=O)[C@H]6CC(=O)N[C@@H](CCCNC(=N)N)C(=O)NCC(=O)N[C@@H](CC(=O)O)C(=O)NC[C@H]5C(=O)N6)cc4)nn3)[C@@H](Cl)c3ccccc3)OC(=O)[C@H](CC(C)C)OC(=O)C(C)(C)CNC2=O)cc1Cl` [compound 13, cyclo[DKP‐RGD]‐PEG4‐uncl‐Cry‐55gly], the IC50 on human integrin αvβ3 amounted to 24.1 ± 1 nM. The compound `COc1ccc(C[C@H]2NC(=O)/C=C/C[C@@H]([C@H](C)[C@@H](OC(=O)CNC(=O)CCc3cn(CCOCCOCCOCCOCC(=O)NCc4ccc(CN5C(=O)[C@H]6CC(=O)N[C@H](C(=O)O)CC(=O)NCC(=O)N[C@@H](CCCNC(=N)N)C(=O)NC[C@H]5C(=O)N6)cc4)nn3)[C@@H](Cl)c3ccccc3)OC(=O)[C@H](CC(C)C)OC(=O)C(C)(C)CNC2=O)cc1Cl` [compound 14, cyclo[DKP‐isoDGR]‐PEG4‐uncl‐Cry‐55gly] gave a half-inhibitory concentration (IC50) against human integrin αvβ3 of 10.2 ± 0.4 nM.

These data come from paper PMC6587324 (ChemistryOpen, 2019).
